Drawing on ChEMBL document CHEMBL5678818, “Discovery of potent SOS1 inhibitors that block RAS activation via disruption of the RAS-SOS1 interaction” (Proc Natl Acad Sci U S A, 2019), this text covers IC50 and Activity for 33 molecules.

Calls of active or inactive are those of the source. The rule behind the calls is not given here.

The target of assay [1] is SOS1-KRAS (Homo sapiens, UniProt Q07889). The assay can be described thus: Inhibition of N-terminal GST-tagged recombinant human KRAS G12C mutant (1 to 169 residues) expressed in Escherichia coli/N-terminal His10-tagged wild-type recombinant human SOS1 catalytic domain (564 to 1049 residues) expressed in Escherichia coli protein-protein interaction preincubated for 2 mins with KRAS followed by SOS1 addition measured after 60 mins in presence of anti-6His-XL665 by HTRF analysis.

The target of assay [2] is Epidermal growth factor receptor (Homo sapiens, UniProt P00533). The assay can be described thus: Inhibition of human EGFR using biotin-aminohexyl-AEEEEYFELVAKKK as substrate preincubated for 15 mins followed by substrate/ATP addition measured after 20 mins by FRET assay.
For assay [3], the species on record is Homo sapiens. The assay can be described thus: Stabilization of N-terminal His10-tagged recombinant human KRAS G12C/C118S mutant (1 to 169 residues) expressed in Escherichia coli/Series S C1 sensor chip-immobilized biotinylated N-terminal His10-tagged wild-type recombinant human SOS1 catalytic domain (564 to 1049 residues) expressed in Escherichia coli at 100 to 500 uM measured for 360 secs by SPR analysis. The conditions noted are these: dose 100-500 µM, time 360.0 sec. In outline: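 SOS1cat is immobilized on the chip, and 250 nM KRASG12C_C118S is flowed over with or without test compound. Compound alone at 100, 250 and 500 µM is also injected to gauge unspecific binding to SOS1cat. Buffer injection serves as the blank.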

For assay [4], the species on record is Homo sapiens. The assay can be described thus: Stabilization of N-terminal His10-tagged 15N-labeled recombinant human KRAS G12C/C118S mutant (1 to 169 residues) expressed in Escherichia coli/N-terminal His10-tagged wild-type recombinant human SOS1 catalytic domain (564 to 1049 residues) expressed in Escherichia coli at 1 mM incubated for 30 mins by 2D-NMR analysis.

The species named for assay [5] is Homo sapiens. The assay can be described thus: Stabilization of N-terminal His10-tagged recombinant human KRAS G12C/C118S mutant (1 to 169 residues) expressed in Escherichia coli/N-terminal His10-tagged wild-type recombinant human SOS1 catalytic domain (564 to 1049 residues) expressed in Escherichia coli by HTRF analysis. In outline:
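HTRF equilibrium-binding read-out of KRASG12C_C118S with SOS1cat, detected by fluorescently labelled antibodies including a terbium donor. Signal normalized with DMSO control as 100% and no-SOS1cat wells as 0%. Data are mean ± SD, n = 4.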

SOS1-KRAS, sequence (Q07889 whole entry, looked up, stated change not applied, the tested form may be a part): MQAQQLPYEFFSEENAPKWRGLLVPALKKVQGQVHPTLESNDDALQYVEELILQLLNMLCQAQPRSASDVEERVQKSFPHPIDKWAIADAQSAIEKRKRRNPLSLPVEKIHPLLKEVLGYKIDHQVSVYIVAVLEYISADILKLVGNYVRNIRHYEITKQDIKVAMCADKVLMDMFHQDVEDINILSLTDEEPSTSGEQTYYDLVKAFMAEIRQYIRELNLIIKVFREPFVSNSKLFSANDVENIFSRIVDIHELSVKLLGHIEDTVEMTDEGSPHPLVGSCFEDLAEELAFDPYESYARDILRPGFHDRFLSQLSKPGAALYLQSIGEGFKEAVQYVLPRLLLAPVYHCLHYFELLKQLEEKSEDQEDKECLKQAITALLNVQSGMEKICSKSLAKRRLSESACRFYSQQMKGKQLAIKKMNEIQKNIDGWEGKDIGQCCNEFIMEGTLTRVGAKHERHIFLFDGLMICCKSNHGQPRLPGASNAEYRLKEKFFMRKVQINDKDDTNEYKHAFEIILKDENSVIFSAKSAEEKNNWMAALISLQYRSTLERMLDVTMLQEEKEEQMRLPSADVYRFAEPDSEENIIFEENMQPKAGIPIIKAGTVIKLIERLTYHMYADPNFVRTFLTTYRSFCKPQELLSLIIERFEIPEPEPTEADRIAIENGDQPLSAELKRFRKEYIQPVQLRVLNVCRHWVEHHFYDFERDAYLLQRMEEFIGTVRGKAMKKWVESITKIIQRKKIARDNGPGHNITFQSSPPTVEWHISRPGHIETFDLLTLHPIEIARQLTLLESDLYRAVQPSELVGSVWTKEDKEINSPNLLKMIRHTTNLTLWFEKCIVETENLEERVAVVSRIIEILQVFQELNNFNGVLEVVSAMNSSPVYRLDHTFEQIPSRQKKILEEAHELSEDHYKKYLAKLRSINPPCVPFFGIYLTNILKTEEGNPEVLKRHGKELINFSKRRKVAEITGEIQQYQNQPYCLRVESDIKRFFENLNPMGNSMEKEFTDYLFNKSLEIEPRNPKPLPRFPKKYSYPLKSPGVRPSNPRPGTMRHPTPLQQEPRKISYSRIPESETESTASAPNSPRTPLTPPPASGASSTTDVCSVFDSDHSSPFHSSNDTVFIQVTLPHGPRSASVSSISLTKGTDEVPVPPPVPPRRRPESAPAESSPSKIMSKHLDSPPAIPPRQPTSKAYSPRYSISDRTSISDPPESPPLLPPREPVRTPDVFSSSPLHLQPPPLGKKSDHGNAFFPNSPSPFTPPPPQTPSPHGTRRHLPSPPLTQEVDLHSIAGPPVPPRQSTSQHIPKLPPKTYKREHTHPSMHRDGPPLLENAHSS
Epidermal growth factor receptor, sequence (P00533 whole entry, the tested form may be a part): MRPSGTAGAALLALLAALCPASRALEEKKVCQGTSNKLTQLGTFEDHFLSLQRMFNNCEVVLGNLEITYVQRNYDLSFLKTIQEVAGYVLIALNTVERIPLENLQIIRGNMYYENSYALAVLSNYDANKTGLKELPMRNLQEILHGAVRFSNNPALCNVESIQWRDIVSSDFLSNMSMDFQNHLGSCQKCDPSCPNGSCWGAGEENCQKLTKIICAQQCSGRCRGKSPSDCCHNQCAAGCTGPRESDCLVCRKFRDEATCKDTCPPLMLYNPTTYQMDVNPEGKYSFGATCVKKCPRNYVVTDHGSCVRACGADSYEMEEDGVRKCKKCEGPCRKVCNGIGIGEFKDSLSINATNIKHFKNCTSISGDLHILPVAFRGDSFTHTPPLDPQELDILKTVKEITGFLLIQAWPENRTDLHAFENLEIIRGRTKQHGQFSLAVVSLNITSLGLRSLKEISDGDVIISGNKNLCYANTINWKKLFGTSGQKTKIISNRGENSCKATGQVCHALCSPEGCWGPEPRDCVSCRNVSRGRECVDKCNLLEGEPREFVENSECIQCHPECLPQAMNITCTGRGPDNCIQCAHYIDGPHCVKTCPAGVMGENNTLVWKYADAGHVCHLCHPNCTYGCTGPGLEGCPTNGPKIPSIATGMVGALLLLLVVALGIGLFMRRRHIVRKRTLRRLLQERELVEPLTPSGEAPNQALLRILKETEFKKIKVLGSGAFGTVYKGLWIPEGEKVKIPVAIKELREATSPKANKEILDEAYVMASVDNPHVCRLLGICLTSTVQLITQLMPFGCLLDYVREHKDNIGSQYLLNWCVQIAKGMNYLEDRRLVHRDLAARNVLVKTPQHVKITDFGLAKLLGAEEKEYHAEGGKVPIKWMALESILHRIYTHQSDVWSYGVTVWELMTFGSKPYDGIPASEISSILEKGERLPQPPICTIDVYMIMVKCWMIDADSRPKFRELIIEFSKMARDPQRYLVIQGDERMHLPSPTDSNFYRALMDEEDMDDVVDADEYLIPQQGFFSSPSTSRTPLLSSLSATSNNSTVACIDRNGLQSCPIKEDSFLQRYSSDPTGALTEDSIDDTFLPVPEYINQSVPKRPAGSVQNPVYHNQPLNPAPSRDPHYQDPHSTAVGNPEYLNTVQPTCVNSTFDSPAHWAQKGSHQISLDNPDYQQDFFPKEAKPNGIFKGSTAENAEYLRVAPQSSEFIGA

A word on the IC50: it is the concentration at which inhibition is half-maximal. `COc1cc2nc(C)nc(NC(C)c3ccc(-c4ccccc4CO)s3)c2cc1OC` (configuration not stated): the IC50 in assay [1] was determined as 280 nM.
On to `COc1cc2nc(C(F)(F)F)nc(N[C@H](C)c3cccc4ccccc34)c2cc1OC`, for which the IC50 in assay [1] was 1450 nM; in assay [2], more than 20000 nM.
For the molecule `COc1cc2nc(C)nc(NC(C)c3ccc(-c4ccccc4[C@@H](C)N)s3)c2cc1OC` (some centres not stated), in assay [1], the IC50 is 200 nM.
On the same count and under the same terms, the value for `COc1cc2nc(C)nc(NC(C)c3ccc(-c4ccccc4S(=O)(=O)N(C)C)s3)c2cc1OC` (configuration not stated) was 2160 nM.
With `COc1cc2nc(C)nc(NC(C)c3ccc(-c4ccccc4CNCCO)s3)c2cc1OC` (configuration not stated), the IC50 in assay [1] was 46 nM.
Same read-out and setting: the value for `CCNCc1ccccc1-c1ccc(C(C)Nc2nc(C)nc3cc(OC)c(OC)cc23)s1` (configuration not stated) was 55 nM.
In the case of `COc1cc2nc(C)nc(N[C@H](C)c3cccc(Br)c3)c2cc1OC`, the IC50 in assay [1] is 170 nM; in assay [2] it was more than 20000 nM.
On to `COc1cc2nc(C)nc(NC(C)c3ccc(-c4ccccc4CNCc4ccccc4)s3)c2cc1OC` (configuration not stated), for which the IC50 in assay [1] is 470 nM.
Still for that read-out and setting: the value for `COc1cc2nc(C)nc(NC(C)c3ccc(-c4ccccc4CN(C)CCO)s3)c2cc1OC` (configuration not stated) was 47 nM; that for `COc1cc2nccc(N[C@H](C)c3cccc4ccccc34)c2cc1OC` was 2590 nM; that for `COc1cc2nc(C)nc(NC(C)c3ccc(-c4ccc(F)cc4CNC(C)=O)s3)c2cc1OC` (configuration not stated) was 590 nM.
In the case of `COc1cc2nc(C)nc(NC(C)c3ccc(-c4ccccc4CNCC(F)(F)F)s3)c2cc1OC` (configuration not stated), the IC50 in assay [1] is 3150 nM.
As for `CCN(CC)Cc1ccccc1-c1ccc(C(C)Nc2nc(C)nc3cc(OC)c(OC)cc23)s1` (configuration not stated), in assay [1], the half-inhibitory concentration (IC50) turned out to be 170 nM.
Consider `O=C(CO)N1CCc2ccccc2C1`, for which the result in assay [3], in assay [4] and in assay [5] was inactive.
`CNCc1ccccc1-c1ccc(C(C)Nc2nc(C)nc3cc(OC)c(OC)cc23)s1` (configuration not stated): the IC50 in assay [1] was 41 nM.
As for `COc1cc2nc(C)nc(N(C)[C@H](C)c3cccc(Br)c3)c2cc1OC`, the IC50 in assay [1] and in assay [2] was more than 20000 nM in each case.
As for `CCCCNCc1ccccc1-c1ccc(C(C)Nc2nc(C)nc3cc(OC)c(OC)cc23)s1` (configuration not stated), the IC50 in assay [1] was 98 nM.
In the case of `COc1cc2ccnc(N[C@H](C)c3cccc4ccccc34)c2cc1OC`, the values for the IC50 in assay [1] and in assay [2] were 12200 nM and more than 20000 nM, respectively.
As to `COc1cc2nc(C)nc(NC(C)c3ccc(-c4ccccc4C#N)s3)c2cc1OC` (configuration not stated), the concentration for half-maximal inhibition (IC50) in assay [1] came out at 590 nM.
Same read-out and setting: in the case of `COc1cc2nc(C)nc(NC(C)c3ccc(-c4ccccc4CNCC(F)F)s3)c2cc1OC` (configuration not stated) it was 780 nM.
In turn, `COc1cc2nc(C)nc(N[C@H](C)c3cccc4ccccc34)c2cc1OC` registered an IC50 in assay [2] of more than 20000 nM.
For the molecule `COCCNCc1ccccc1-c1ccc(C(C)Nc2nc(C)nc3cc(OC)c(OC)cc23)s1` (configuration not stated), in assay [1], the IC50 was 100 nM.
Same read-out and setting: in the case of `COc1cc2nc(C)nc(NC(C)c3ccc(-c4ccccc4C(C)(C)N)s3)c2cc1OC` (configuration not stated) it was 400 nM; in that of `COc1cc2nc(C)nc(NC(C)c3ccc(-c4ccccc4CCN)s3)c2cc1OC` (configuration not stated), 51 nM.
Turning to `NCCCc1ccc(Cl)cc1`, the result in assay [3], in assay [4] and in assay [5] was Active.
Consider `COc1cc2nc(N(C)C)nc(N[C@H](C)c3cccc4ccccc34)c2cc1OC`, for which the IC50 in assay [1] is 800 nM; in assay [2], more than 20000 nM.
Regarding `COc1cc2nc(C)nc(NC(C)c3ccc(-c4ccccc4CN(C)C)s3)c2cc1OC` (configuration not stated), the half-maximal inhibitory concentration (IC50) in assay [1] was 40 nM.
Regarding `COc1cc2nc(C)nc(NC(C)c3ccc(-c4ccccc4C(N)=O)s3)c2cc1OC` (configuration not stated), the IC50 in assay [1] was 3210 nM.
Consider `COc1cc2nc(C)nc(NC(C)c3ccc(-c4ccccc4CN)s3)c2cc1OC` (configuration not stated), for which, in assay [1], the half-inhibitory concentration (IC50) turned out to be 80 nM.
Same read-out and setting: in the case of `COc1cc2nc(C)nc(NC(C)c3ccc(-c4ccccc4[C@H](C)N)s3)c2cc1OC` (some centres not stated) it was 230 nM; in that of `COc1cc2nc(C)nc(NC(C)c3ccc(-c4ccccc4CN4CCC4)s3)c2cc1OC` (configuration not stated), 76 nM.
In the case of `COc1cc2nc(C)nc(NC(C)c3ccc(-c4ccccc4CN4CC(F)C4)s3)c2cc1OC` (configuration not stated), the IC50 in assay [1] is 410 nM.
In the case of `COc1cc2nc(C)nc(NC(C)c3ccc(-c4ccccc4S(C)(=O)=O)s3)c2cc1OC` (configuration not stated), in assay [1], the IC50 is 1410 nM.
